The source made the active and inactive calls. No cut-off for these calls is given here. Non-standard residues stand in square brackets, D forms with d. Residues, ends and D or L forms follow the SMILES beside them. Bounds are passed on as bounds.

Series [1] has as its target T1, Kappa-type opioid receptor (Homo sapiens, UniProt P41145). Nature of the series: Antagonist activity at human KOR expressed in HEK293 cells assessed as reduction of U50,488-induced inhibition of forskolin-induced cAMP accumulation by EIA method. It is filed as functional, cell-based. A general note: Changes in cAMP serve as a functional read-out for many G protein-coupled receptors.

Series [2] concerns Mus musculus. Nature of the series: Antinociceptive activity in mouse model of visceral pain assessed as reduction in AcOH-induced stretching or writhing responses at 10 mg/kg, ip 5 mins before AcOH challenge and co-administered with 10 mg/kg, ip DOR antagonist NTD 30 mins before compound dosing. The series is classed as functional, organism-based. On the technique in general: An intraperitoneal irritant provokes the stretching counted in writhing tests.

The test system of series [3] is Mus musculus. Nature of the series: Effect on circling behavior in mouse model of visceral pain at 0.5 to 10 mg/kg, ip dosed 5 mins before AcOH challenge measured within 6 hrs. The series is classed as ADME, organism-based. The following applies: in vivo.
The target in series [4] is T2, Delta-type opioid receptor (Homo sapiens, UniProt P41143). The series can be described thus: Antagonist activity at human DOR expressed in HEK293 cells assessed as reduction of DPDPE-induced inhibition of forskolin-induced cAMP accumulation by EIA method. The series is classed as functional, cell-based. The essentials:
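HEK-293 cells stably expressing hDOR, in serum-free medium with 0.5 mM IBMX, exposed 15 min at 37°C to 10 μM forskolin plus 10 μM DPDPE, with or without compound (0.001 nM-100 μM). cAMP by EIA kit. Triplicate determinations; IC50 as mean ± SE of 5-6 independent experiments.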

Series [5] concerns the target T3, Mu-type opioid receptor (Homo sapiens, UniProt P35372). The series can be described thus: Displacement of [3H]DAMGO from human MOR expressed in HEK293 cell membranes incubated for 90 mins by liquid scintillation counting. The essentials:
(§1)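 Compound (10^-12 to 10^-4 M) incubated 90 min at 25°C in 100 mM Tris-HCl with 0.3% BSA. Cold ligands define nonspecific binding. Filters presoaked in 0.3% polyethylenimine; liquid scintillation counting. Ki from IC50 by Cheng-Prusoff; triplicate.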
In general terms: Loss of bound radioactivity is the signal in a displacement assay; it reports binding, not function.

The target of series [6] is T3, Mu-type opioid receptor. The series is classed as functional, cell-based, HEK293.
The subject of series [7] is Mus musculus. The series can be described thus: Effect on spontaneous locomotor activity in mouse model of visceral pain at 0.5 to 10 mg/kg, ip dosed 5 mins before AcOH challenge measured within 6 hrs. It is filed as ADME, organism-based. Particulars: in vivo.
A short description of series [8]: Stability in mouse serum after 3 hrs by RP-HPLC and ESI-MS analysis. It is filed as ADME, cell-free. The procedure, abridged: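 Compound incubated in mouse serum for 3 h to assess enzymatic stability.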
In series [9] the test system is Mus musculus. Nature of the series: Effect on grooming behavior in mouse model of visceral pain at 0.5 to 10 mg/kg, ip dosed 5 mins before AcOH challenge measured within 6 hrs. It is filed as ADME, organism-based. The following applies: in vivo.
The test system of series [10] is Mus musculus. Nature of the series: Antinociceptive activity in mouse model of visceral pain assessed as reduction in AcOH-induced stretching or writhing responses at 10 mg/kg, ip 5 mins before AcOH challenge and co-administered with 10 mg/kg, ip KOR antagonist norBNI 10 mins before compound dosing. The series is classed as functional, organism-based.
The target of series [11] is T1, Kappa-type opioid receptor. Nature of the series: Displacement of [3H]U69,593 from human KOR expressed in HEK293 cell membranes incubated for 90 mins by liquid scintillation counting. The essentials: as §1
For series [12], the system named is Mus musculus. The series can be described thus: Antinociceptive activity in mouse model of visceral pain assessed as reduction in AcOH-induced stretching or writhing responses dosed intraperitoneally 5 mins before AcOH challenge. The series is classed as functional. The essentials:
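Mice given 0.6% w/v AcOH in water ip (0.1 ml/10 g). Compound (0.5-10 mg/kg) or vehicle given ip 5 min earlier. Stretching/writhing counted for 10 min after AcOH. 6-8 mice per group, mean ± SEM; ED50 derived from the dose-response; Dunnett test after ANOVA.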

The target in series [13] is T3, Mu-type opioid receptor. Nature of the series: Antagonist activity at human MOR expressed in HEK293 cells assessed as reduction of DAMGO-induced inhibition of forskolin-induced cAMP accumulation by EIA method. The series is classed as functional, cell-based.
The test system of series [14] is Mus musculus. Nature of the series: Antinociceptive activity in mouse model of visceral pain assessed as reduction in AcOH-induced stretching or writhing responses at 10 mg/kg, ip 5 mins before AcOH challenge and co-administered with 30 mg/kg, ip opioid antagonist NLX 15 mins before compound dosing. It is filed as functional, organism-based.
In series [15] the target is T2, Delta-type opioid receptor. The series can be described thus: Displacement of [3H]diprenorphine from human DOR expressed in HEK293 cell membranes incubated for 90 mins by liquid scintillation counting.
Series [16] is described as follows: Toxicity in mouse model of visceral pain assessed as induction of straub tail at 0.5 to 10 mg/kg, ip dosed 5 mins before AcOH challenge measured within 6 hrs. Particulars: in vivo. The series is classed as organism-based.
Series [17] addresses T3, Mu-type opioid receptor. The series can be described thus: Binding affinity to MOR (unknown origin). The procedure, abridged: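 Test compounds were run at 10⁻¹²-10⁻⁴ M, incubated 90 min at 25°C in 100 mM Tris-HCl with 0.3% BSA. Nonspecific binding was defined with cold ligand. Filter-trapped radioactivity was counted by liquid scintillation, with filters presoaked in 0.3% polyethylenimine. Assays were run in triplicate. Ki was derived from IC50 by Cheng-Prusoff.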

For series [18], the target named is T1, Kappa-type opioid receptor. The series can be described thus: Binding affinity to KOR (unknown origin). The essentials:
(§2)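 Displacement binding on membranes from HEK-293 cells stably expressing cloned human receptors; radioligand [³H]diprenorphine for DOR, [³H]U69,593 for KOR. Compounds tested at 10⁻¹²–10⁻⁴ M, incubated 90 min at 25°C in 100 mM Tris-HCl with 0.3% BSA. Nonspecific binding defined with cold ligand. Filter-bound radioactivity counted by liquid scintillation. Ki from IC50 via Cheng-Prusoff. Run in triplicate.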

A short description of series [19]: Antagonist activity against KOR in rabbit vas deferens smooth muscles assessed as inhibition of asimadoline-induced response. The following applies: Oryctolagus cuniculus.
The target of series [20] is T2, Delta-type opioid receptor. The series can be described thus: Binding affinity to DOR (unknown origin). The procedure, abridged: as §2
For series [21], the target named is T3, Mu-type opioid receptor. The series can be described thus: Displacement of [3H]DAMGO from human MOR expressed in HEK293 cell membranes at […] incubated for 90 mins by liquid scintillation counting.
The target of series [22] is T3, Mu-type opioid receptor. Nature of the series: Agonist activity at human MOR expressed in HEK293 cells assessed as inhibition of forskolin-induced cAMP accumulation at 10^-12 to 10^-4 M by EIA method. It is filed as functional, cell-based. The procedure, abridged: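 Whole HEK-293 cells stably expressing hMOR, in serum-free medium with 0.5 mM IBMX, exposed 15 min at 37°C to 10 μM forskolin with or without compound (0.001 nM-100 μM). cAMP measured by EIA kit. Triplicate determinations; IC50 and Emax (% vehicle) as mean ± SE of 5-6 independent experiments.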

T3 sequence (P35372 whole entry): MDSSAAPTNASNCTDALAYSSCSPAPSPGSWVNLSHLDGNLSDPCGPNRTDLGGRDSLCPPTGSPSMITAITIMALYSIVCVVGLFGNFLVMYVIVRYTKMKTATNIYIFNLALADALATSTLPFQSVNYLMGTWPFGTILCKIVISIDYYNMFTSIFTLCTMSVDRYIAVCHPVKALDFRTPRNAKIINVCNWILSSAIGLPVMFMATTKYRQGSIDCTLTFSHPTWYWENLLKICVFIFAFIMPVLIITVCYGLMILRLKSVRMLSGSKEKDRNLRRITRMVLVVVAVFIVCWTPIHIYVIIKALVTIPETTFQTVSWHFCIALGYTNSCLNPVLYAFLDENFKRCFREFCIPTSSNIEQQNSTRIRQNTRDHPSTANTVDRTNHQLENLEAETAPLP
T1 sequence (P41145 whole entry): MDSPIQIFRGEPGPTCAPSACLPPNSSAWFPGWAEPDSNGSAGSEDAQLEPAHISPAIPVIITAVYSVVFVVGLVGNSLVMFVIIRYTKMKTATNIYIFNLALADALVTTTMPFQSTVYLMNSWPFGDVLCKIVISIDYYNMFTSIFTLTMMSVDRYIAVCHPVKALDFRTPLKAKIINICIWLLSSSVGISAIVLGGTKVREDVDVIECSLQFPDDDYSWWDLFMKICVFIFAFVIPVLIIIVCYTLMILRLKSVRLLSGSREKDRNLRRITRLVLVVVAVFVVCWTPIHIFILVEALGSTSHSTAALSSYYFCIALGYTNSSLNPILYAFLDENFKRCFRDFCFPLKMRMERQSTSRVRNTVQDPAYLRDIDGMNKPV
T2 sequence (P41143 whole entry): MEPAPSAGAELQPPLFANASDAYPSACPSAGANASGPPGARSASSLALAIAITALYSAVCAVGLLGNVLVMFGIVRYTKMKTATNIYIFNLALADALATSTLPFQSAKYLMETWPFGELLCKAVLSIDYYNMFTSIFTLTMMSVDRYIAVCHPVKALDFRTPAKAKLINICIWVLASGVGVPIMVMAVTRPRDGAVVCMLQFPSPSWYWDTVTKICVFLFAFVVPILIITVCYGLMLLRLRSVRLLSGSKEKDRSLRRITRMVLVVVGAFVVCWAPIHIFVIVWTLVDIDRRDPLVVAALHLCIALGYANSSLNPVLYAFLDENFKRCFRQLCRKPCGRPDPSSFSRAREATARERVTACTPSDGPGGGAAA

As for `O=C1NCCC(=O)N2CCC[C@@H]2C(=O)N[C@@H](Cc2ccccc2)C(=O)N[C@H]1Cc1c[nH]c2ccccc12`, the inhibition result in series [1], in series [4] and in series [13] was “inactive” each time. Also, the result in [2] and in series [10] was Active. The Activity entry in [3], in series [7], in [9] and in [16] was “Non-Toxic” in each case. Also, the Ki in series [5] was 0.0041 µM; in series [11], greater than 100 µM; in series [15], greater than 100 µM. Also, the midpoint of inhibition in series [6], the IC50, lay at 0.0061 µM. In [8], the Stability result is listed as “Stable”. Moreover, the inhibition entry in series [12] was “Dose-dependent effect”. Also, the median effective dose (ED50) in series [12] (ip) is 0.64 mg/kg. Besides, the result in series [14] was inactive.
For `Cn1cc(C[C@H]2NC(=O)[C@H](Cc3ccccc3)NC(=O)[C@H]3CCCN3C(=O)[C@H](Cc3ccccc3)NC2=O)c2ccccc21`, the inhibition constant Ki in [5], in [11] and in series [15] was greater than 100 µM in each case.
`O=C1N[C@@H](Cc2ccccc2)C(=O)N2CCC[C@@H]2C(=O)N[C@@H](Cc2ccccc2)C(=O)N[C@H]1Cc1c[nH]c2ccccc12` (cyclo(FWF[dP])): the IC50 is 0.26 µM in series [17], 0.047 µM in [18] and 2.6 µM in series [20]. Moreover, in series [19], the 50% effective concentration (EC50) was determined as 1.3 µM. Also, the values for the inhibitory constant (Ki) in series [5], in [11] and in series [15] were 0.127 µM, 0.032 µM and greater than 100 µM, respectively.
Regarding `O=C1NCCCC(=O)N2CCC[C@@H]2C(=O)N[C@@H](Cc2ccccc2)C(=O)N[C@H]1Cc1c[nH]c2ccccc12`, the inhibition result in [1] and in [13] was “inactive” throughout. In addition, the inhibition result in series [4] was “Dose-dependent effect”; in [21] it was less than 50%. The same compound came in with a half-inhibitory concentration (IC50) in [6] of 0.183 µM. The inhibition constant (Ki) is greater than 100 µM in [11] and 0.00308 µM in [15]. Moreover, the result in series [22] was inactive.
For the compound `C[C@@H]1NC(=O)[C@H](Cc2c[nH]c3ccccc23)NC(=O)[C@@H](Cc2ccccc2)NC(=O)[C@H]2CCCN2C1=O`, the Ki in series [5], in series [11] and in series [15] was greater than 100 µM throughout.
In the case of `C[C@H]1NC(=O)[C@H](Cc2c[nH]c3ccccc23)NC(=O)[C@H](Cc2ccccc2)NC(=O)[C@H]2CCCN2C1=O`, the Ki in [5], in series [11] and in series [15] was greater than 100 µM throughout.
In series [18], `O=C1CNC(=O)[C@H](Cc2ccccc2)NC(=O)[C@@H](Cc2c[nH]c3ccccc23)NC(=O)[C@H]2CCCN2C(=O)[C@H](Cc2ccc(O)cc2)N1` (cyclo(FGY[dP][dW])) returned an Activity of 1 ×10⁻⁸ M.
For `Cn1cc(C[C@@H]2NC(=O)[C@H](Cc3ccccc3)NC(=O)[C@H]3CCCN3C(=O)[C@H](Cc3ccccc3)NC2=O)c2ccccc21`, the Ki in [11] and in series [15] was greater than 100 µM each time. Further, the inhibition in series [21] was less than 50%.

What is called inhibition is the drop in the measured response relative to a control, in per cent. By Ki is commonly meant the dissociation constant of the complex between target and ligand, obtained from inhibition or displacement. Usually IC50 stands for the point on the concentration scale where inhibition reaches its midpoint. A lower IC50 goes with inhibition by little substance. The ED50 is the dose at which the effect has come halfway, by size or by number of responders. Usually EC50 stands for the concentration needed to bring the measured effect to its halfway point.

Values taken from ChEMBL document CHEMBL4428100, “Versatile Picklocks To Access All Opioid Receptors: Tuning the Selectivity and Functional Profile of the Cyclotetrapeptide c[Phe-d-Pro-Phe-Trp] (CJ-15,208)” (J Med Chem, 2016).
